FGF22 binding: binders of recombinant human FGF22 by thermal shift; Q9HCT0; activity (Tm shift, normalised), % at 9.99 µM; 340,000 tested, 1.5% active; SYPRO orange fluorescence; percent of sucrose octasulfate shift, DMSO zero;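 active = mean Tm shift, scaled 0 neutral to 100 positive control, at about 1.3% or above, every replicate too, limit read from the data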
FN deposit inh: fibronectin deposition inhibition; AH1F fibroblasts, Alexa488-fibronectin deposition fluorescence, overnight; 350,000 tested, 0.086% active; AID 743247; inhibition, % at 12.6 µM;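 active = mean inhibition across replicates of 30% or more, regardless of how many single replicates reach that level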;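 note: positive control wells lacked labelled fibronectin entirely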
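Test system: AH1F fibroblast monolayer depositing Alexa488-labelled fibronectin into matrix. Input: 10000 cells per well. Technique: fluorescence, ex 485 nm, em 525 nm. Buffer or medium: DMEM plus 2% serum, read in PBS. Timing: 1 h cell adhesion before compound, then overnight fibronectin incubation. Compound: single dose, pinned. Read-out basis: inhibition from reduced deposited-fibronectin fluorescence.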
SIRT5 inh: sirtuin-5 (human) deacylase inhibition; Q9NXA8; Purified SirT5, succinyl-peptide AMC, trypsin-coupled fluorescence; inhibition, % at 15 µM; 330,000 tested, 1.1% active; AID 652115; in the data active = inhibition above about 15%
E-sel inducer: E-selectin induction on HUVECs | 260,000 tested, 0.37% active | HUVEC E-selectin immunofluorescence imaging; normalized: neutral wells 0, TNF-alpha wells 100 | P16581 | activation, % at 7.58 µM;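 active = mean E-selectin-positive cell signal at least 10% of the positive control, reached in at least 60% of replicates, without over 20% cell loss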
Target sequence (P16581 whole entry, looked up): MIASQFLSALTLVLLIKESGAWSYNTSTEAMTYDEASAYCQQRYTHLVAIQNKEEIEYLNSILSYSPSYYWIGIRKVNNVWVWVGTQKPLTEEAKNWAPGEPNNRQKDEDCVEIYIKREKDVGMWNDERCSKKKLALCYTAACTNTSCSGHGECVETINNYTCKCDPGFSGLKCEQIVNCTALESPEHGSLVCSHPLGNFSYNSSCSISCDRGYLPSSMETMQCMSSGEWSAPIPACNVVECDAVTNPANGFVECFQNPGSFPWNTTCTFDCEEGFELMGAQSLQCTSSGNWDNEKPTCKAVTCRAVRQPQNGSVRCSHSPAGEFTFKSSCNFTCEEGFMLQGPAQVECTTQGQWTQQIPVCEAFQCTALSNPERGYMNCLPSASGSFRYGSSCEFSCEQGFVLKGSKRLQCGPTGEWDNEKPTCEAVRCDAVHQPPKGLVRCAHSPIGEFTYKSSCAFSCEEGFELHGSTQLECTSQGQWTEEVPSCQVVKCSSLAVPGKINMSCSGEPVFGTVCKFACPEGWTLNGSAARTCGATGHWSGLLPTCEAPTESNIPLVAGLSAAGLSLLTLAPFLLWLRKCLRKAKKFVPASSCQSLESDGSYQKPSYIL
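Material: HUVEC primary endothelial cells; Amount: 3,000 cells per well; Dosing: single concentration; Medium: EGM-2 growth medium on 0.1% gelatin-coated wells; Read-out basis: percent E-selectin-positive cells; Signal: immunofluorescence imaging; Control set: TNF-alpha, DMSO.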
C2C12 statin: suppression of simvastatin myotoxicity. C2C12 myotubes + simvastatin, ATP luminescence, 48 h; scaled: DMSO 0, geranylgeraniol control 100. rescue of ATP level, % at 7.49 µM. 330,000 tested, 0.78% active;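 active = mean ATP rescue above about 67%, or every replicate alone reaching that limit, limit read from the data, passing the limit was not always enough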;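 note: myotubes were challenged with 10 µM simvastatin during compound exposure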
rRNA inh HTS: inhibitors of bacterial rRNA selective over humanized ribosomes | GFP signal change (wild-type ribosome), % (no concentration beside the values) | AID 720706 | E. coli WT GFP vs humanized-ribosome RFP mutants, fluorescence, 24 h; active compounds read low; DMSO median 0, no signal -100 | 350,000 tested, 1.6% active;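 active = significant combined selectivity score with lowered wild-type GFP, culture density cut under 30%, mutant RFP and density less affected; inactive = any of these conditions unmet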
Starred values were filed as active, the others as inactive; nt = not tested or not shown; ! = a repeat was not active. Sampled rows, rich in hits. Any-hit rate of the full collection: about 4%.

SMILES | FGF22 binding | FN deposit inh | SIRT5 inh | E-sel inducer | C2C12 statin | rRNA inh HTS
CSc1nc(SC(C)C(=O)O)c2c3c(sc2n1)COC(C)(C)C3 (centres undefined) | 0 | 1 | 0 | nt | -15 | -23*
O=C(NC(Cc1c[nH]c2ccccc12)C(=O)O)c1ccco1 (centres undefined) | nt | 6 | nt | nt | 84* | nt
O=C(COC(=O)C1CC(=O)N(Cc2ccccc2)C1)Nc1ccc([N+](=O)[O-])cc1Br (centres undefined) | 43* | 9 | nt | 0 | 8 | 5
CCOc1ccc(-c2nc(CSCC(=O)NCCN3CCOCC3)c(C)o2)cc1 | nt | nt | nt | nt | 102* | nt
CO[C@@H](CN(C)S(=O)(=O)c1ccc(Cl)cc1)[C@H](C)CN([C@H](C)CO)S(=O)(=O)c1cccc(Cl)c1 | 0 | -3 | 16* | 0 | -24 | -1
COc1ccc(C2c3[nH]c4ccccc4c3CCN2C(=O)c2cc3ncccn3n2)c(F)c1 (centres undefined) | 43* | 1 | 0 | 0 | 9 | -4
CCNC(=O)C[C@@H]1CC[C@H]2[C@@H](COc3ccc(NC(=O)c4cccs4)cc3C(=O)N2C)O1 | 0 | -3 | -7 | 0 | 0 | 1
NS(=O)(=O)c1ccc(CCNC(=O)c2cc(-c3ccccn3)nc3ccc(Br)cc23)cc1 | 43* | nt | 1 | nt | nt | 24
COc1ccc(-c2ccc(Nc3ccc(C(=O)N4CCOCC4)cc3)nn2)cc1OC | nt | nt | nt | nt | -54 | nt
CCOC(=O)c1c2c(n(Cc3ccccc3)c1C)C(=O)C(=O)c1ccccc1-2 | 0 | 30* | -2 | 0 | nt | -42
O=C(Nc1cccc(F)c1)N1CCCCN2[C@@H](CO)[C@H](c3ccc(C#Cc4cccnc4)cc3)[C@@H]2C1 | -1 | -6 | 0 | 0 | -58 | -36
C[C@@H]1CN([C@@H](C)CO)C(=O)c2cc(NC(=O)Nc3ccccc3)ccc2O[C@@H](C)CCCCO[C@H]1CN(C)CC1CCCCC1 | 0 | 11 | 2 | 0 | nt | -1
CC(C)C#Cc1ccc2c(c1)O[C@@H](CN(C)C(=O)c1cnccn1)[C@H](C)CN([C@@H](C)CO)S2(=O)=O | 0 | 2 | -1 | 3 | -33 | -6
O=C(NC1CCCCC1)N[C@@H]1CC[C@H](CCNS(=O)(=O)c2ccccc2)O[C@@H]1CO | 0 | nt | -2 | 0 | -3 | -4
C[C@@H]1CN([C@@H](C)CO)C(=O)c2cc(NC(=O)Nc3ccc(F)cc3)ccc2O[C@@H]1CN(C)Cc1ccc(C(=O)O)cc1 | 0 | 8 | -2 | -3 | -2 | 3
CCN(c1ccccc1)S(=O)(=O)c1ccc(Cl)c(NC(=O)CSc2n[nH]c(N)n2)c1 | 0 | 2 | -4 | -1 | nt | -19*
C[C@@H]1CN([C@H](C)CO)C(=O)CCCn2nncc2CO[C@H]1CN(C)S(=O)(=O)c1ccc(Cl)cc1 | 0 | 1 | 19*! | 0 | -3 | 7
C[C@H]1CN([C@@H](C)CO)C(=O)c2cc(C#CC3CCCCC3)cnc2O[C@H]1CN(C)S(=O)(=O)c1ccc(F)cc1 | 0 | 5 | 0 | 1 | -131 | -1
CC(=O)Nc1ccc2nc(NC(=O)COc3ccccc3C)sc2c1 | 0 | -10 | -1 | 0 | -11 | -1
Cc1ccc(S(=O)(=O)c2nc(Cc3ccccc3)oc2N2CCOCC2)cc1 | 0 | 3 | 18* | nt | 8 | 0
COc1ccccc1OCCNC1CCCC1 | nt | 3 | nt | nt | 160* | nt
CN(C)CC#Cc1ccc([C@@H]2[C@@H](CO)N3CCCCN(C(=O)CN(C)C)C[C@H]23)cc1 | 0 | nt | 25* | 1 | -12 | 8
Cc1ccccc1N=C(NO)c1nonc1N | nt | 12 | -5 | -2 | nt | -29*
Cc1cccc(NC(=O)C2CCCN2C(=O)OCC(C)C)c1C (centres undefined) | nt | nt | -3 | nt | 91* | 13
Cc1ccc(C(=O)CSc2nnc(-c3ccco3)n2Cc2ccccc2)cc1 | nt | -7 | nt | nt | 83* | nt
SMILES | FGF22 binding | FN deposit inh | SIRT5 inh | E-sel inducer | C2C12 statin | rRNA inh HTS
CCn1ccnc1CN(C)C(=O)CC1C(=O)NCCN1Cc1c(F)cccc1Cl (centres undefined) | 1 | nt | 19* | nt | 21 | 14
Cc1ccc(NC(=O)c2ccc(NCCN)c([N+](=O)[O-])c2)cc1 | 0 | nt | -4 | nt | nt | 10
COc1ccc(S(=O)(=O)N2CCOCC2)cc1NC(=O)C1CCCN1C(=O)c1cccs1 (centres undefined) | 0 | -4 | 0 | nt | 0 | 8
c1ccc(N/N=C2\CCCc3ccccc32)nc1 | 0 | -2 | -1 | nt | 22 | 1
O=C(C[C@@H]1C[C@H]2c3cc(NC(=O)C4CCOCC4)ccc3O[C@H]2[C@H](CO)O1)NCC1CC1 | nt | -6 | 6 | 0 | 3 | 3
O=C(CCN1CCCCC1)NCC[C@@H]1CC[C@@H](NC(=O)c2ccc(F)cc2)[C@H](CO)O1 | 0 | 5 | 8 | 0 | 11 | 2
Cn1ncc2c(Nc3ccc(Br)cc3)nc(Nc3ccc(Br)cc3)nc21 | 0 | 6 | -8 | 1 | -30 | 14
Cn1c(C(=O)N2CCCC(C(=O)O)C2)cc2sccc21 (centres undefined) | nt | nt | nt | nt | 96* | nt
COc1ccc(CNC(=O)C2CCC(CNS(=O)(=O)c3cccc4cccnc34)CC2)cc1 (centres undefined) | 0 | 4 | -6 | 0 | 5 | -3
COc1ccc(-c2csc(NC(=O)CN3C(=O)NC4(CCCC4)C3=O)n2)cc1 | 0 | -7 | -4 | nt | 6 | 0
COc1ccc(-c2nn(CCC(=O)O)cc2/C=C2\SC(N)=NC2=O)cc1OC | 0 | 14 | 28* | 0 | nt | -2
CC(C)CCNC(=O)CN(C(=O)CCC(=O)Nc1ccccn1)c1ccc2c(c1)OCCO2 | nt | -3 | nt | nt | 9 | nt
CC(C)(C)C(=O)COC(=O)CNC(=O)c1ccc(Oc2ccccc2)cc1 | nt | -10 | nt | nt | 141* | nt
O=C(C[C@H]1CC[C@@H](NS(=O)(=O)c2ccc(F)cc2)[C@@H](CO)O1)NCCc1ccncc1 | 0 | -1 | -3 | 0 | -5 | -2
O=C(C[C@H]1C=C[C@H](NS(=O)(=O)c2ccc(F)cc2)[C@H](CO)O1)NC1CCC1 | 0 | -14 | 8 | 0 | 6 | 4
CCCCn1c(N)c(Sc2ccc([N+](=O)[O-])cc2)c(=O)[nH]c1=O | 0 | 3 | 12 | nt | -3 | 2
CC(C)NC(=O)N(C)C[C@H]1Oc2c(NC(=O)Nc3ccccc3)cccc2C(=O)N([C@@H](C)CO)C[C@@H]1C | 0 | nt | -3 | 0 | -10 | -1
O=[N+]([O-])c1cccc(N=Nc2ccc(O)cc2O)c1 | 0 | -6 | 9 | -2 | -59 | -21*
CCCCCC(=O)NNC(=S)NC(=O)c1ccccc1[N+](=O)[O-] | 0 | nt | -2 | nt | nt | -32*
O=C(Nc1ccncc1)c1cc(F)cc(F)c1 | nt | nt | nt | nt | 72* | nt
